Assay results gathered from unrelated publications.
Each line is one published result; the experiments were not run side by side.
Mode: agonist
MC3R: Melanocortin receptor 3 (MC3R, Homo sapiens, UniProt P41968)
GPR84: G-protein coupled receptor 84 (GPR84, Homo sapiens, UniProt Q9NQS5)
AVPR2: Vasopressin V2 receptor (AVPR2, Homo sapiens, UniProt P30518)
Peroxisome proliferator-activated receptor alpha: Peroxisome proliferator-activated receptor alpha (Rattus norvegicus, UniProt P37230)
Neuromedin-U receptor 2: Neuromedin-U receptor 2 (Mus musculus, UniProt Q8BZ39)
DRD2: D(2) dopamine receptor (DRD2, Homo sapiens, UniProt P14416)

SMILES | target | assay | EC50 [nM]
CC(=O)N[C@H]1CSSC[C@@H](C(=O)N[C@@H](Cc2c[nH]c3ccccc23)C(N)=O)NC(=O)[C@@H](Cc2ccccc2)NC(=O)[C@H](CCCNC(=N)N)NC1=O | MC3R | cAMP | 2400
CCCCCCCCCNc1cc(=O)[nH]c(=O)[nH]1 | GPR84 | cAMP | 30.2
NCCCC[C@H](NC(=O)[C@@H]1CCCN1C(=O)[C@@H]1CSSC[C@H](NC(=O)CNC(=O)CNC(=O)CN)C(=O)N[C@@H](Cc2ccc(O)cc2)C(=O)N[C@@H](Cc2ccccc2)C(=O)N[C@@H](CCC(N)=O)C(=O)N[C@@H](CC(N)=O)C(=O)N1)C(=O)NCC(N)=O | AVPR2 | cAMP, TR-FRET | 28
CC(C)(Oc1ccc(C(=O)c2ccc(Cl)cc2)cc1)C(=O)O | Peroxisome proliferator-activated receptor alpha | reporter gene, luciferase | 194000
CC(C)=CCNc1ncnc2c1ncn2[C@@H]1O[C@H](CO)[C@@H](O)[C@H]1O | Adenosine receptor A3 (ADORA3, Homo sapiens, UniProt P0DMS8) | cAMP | 2000
CCCC[C@H](NC(=O)[C@H](CO)NC(=O)[C@H](Cc1ccc(O)cc1)NC(=O)[C@H](CO)NC(C)=O)C(=O)N[C@@H](CCC(=O)O)C(=O)N[C@@H](Cc1c[nH]cn1)C(=O)N[C@@H](C)C(=O)N[C@@H](CCCNC(=N)N)C(=O)N[C@@H](Cc1c[nH]c2ccccc12)C(=O)NCC(=O)N[C@@H](CCCCN)C(=O)N1CCC[C@H]1C(=O)N[C@H](C(=O)NCC(=O)N[C@@H](CCCCN)C(=O)N[C@@H](CCCCN)C(=O)N[C@@H](CCCNC(=N)N)C(N)=O)C(C)C | MC3R | cAMP | 165
CC(C)C[C@H](NC(=O)[C@H](Cc1ccccc1)NC(=O)[C@@H](N)Cc1ccc(O)cc1)C(=O)N[C@@H](Cc1ccccc1)C(=O)N[C@@H](CCCNC(=N)N)C(=O)N1CCC[C@H]1C(=O)N[C@@H](CCCNC(=N)N)C(=O)N[C@@H](CC(N)=O)C(N)=O | Neuromedin-U receptor 2 | β-arrestin recruitment | 8.32
O=c1cc(NCCc2cccc(F)c2)[nH]c(=O)[nH]1 | GPR84 | cAMP | 389
C[C@H](NC(=O)Cc1ccccc1)C(=O)N[C@H](Cc1c[nH]c2ccccc12)C(=O)NCCc1ccccc1 | Bombesin receptor subtype-3 (Brs3, Rattus norvegicus, UniProt Q8K418) | calcium signal, fluorescence | 110
O=c1[nH]c(NCCc2ccc(Br)cc2)c(Br)c(=O)[nH]1 | GPR84 | cAMP | 372
CC(C)C[C@H](NC(=O)[C@H](Cc1ccccc1)NC(=O)[C@H](Cc1ccc(O)cc1)NC(=O)CNC(=O)[C@H](CCCNC(=N)N)NC(=O)[C@H](CO)NC(=O)[C@H](CCC(N)=O)NC(=O)[C@H](CO)NC(=O)[C@H](C)NC(=O)[C@H](Cc1ccccc1)NC(=O)[C@@H]1CCCN1C(=O)[C@H](CO)NC(=O)[C@H](CCC(N)=O)NC(=O)[C@H](Cc1ccccc1)NC(=O)[C@H](CCC(=O)O)NC(=O)[C@H](CCC(=O)O)NC(=O)[C@H](CC(=O)O)NC(=O)[C@@H](NC(=O)[C@H](CCCNC(=N)N)NC(=O)[C@@H](N)Cc1ccccc1)C(C)C)C(=O)N[C@@H](Cc1ccccc1)C(=O)N[C@@H](CCCNC(=N)N)C(=O)N1CCC[C@H]1C(=O)N[C@@H](CCCNC(=N)N)C(=O)N[C@@H](CC(N)=O)C(N)=O | Neuromedin-U receptor 2 | β-arrestin recruitment | 0.331
CCCCCCCCCCNc1cc(O)nc(O)n1 | GPR84 | cAMP | 20.9
NCCCC[C@H](NC(=O)[C@@H]1CCCN1C(=O)[C@@H]1CSSC[C@H](N)C(=O)N[C@@H](Cc2ccc(O)cc2)C(=O)N[C@@H](Cc2ccccc2)C(=O)N[C@@H](CCC(N)=O)C(=O)N[C@@H](CC(N)=O)C(=O)N1)C(=O)NCC(N)=O | AVPR2 | cAMP, TR-FRET | 0.024
FC(F)(F)c1nc2cc(OCCCCN3CCN(c4cccc(Cl)c4Cl)CC3)ccc2s1 | DRD2 | β-arrestin recruitment | 160
Cc1ccc(C)c(OCCCC(C)(C)C(=O)O)c1 | Peroxisome proliferator-activated receptor alpha | reporter gene, luciferase | 122000
CNc1nc2cc(OCCCCN3CCN(c4cccc5ccc(C)nc45)CC3)ccc2s1 | DRD2 | cAMP, luciferase | 28
O=Nc1c(NCCCc2ccccc2)[nH]c(=O)[nH]c1=O | GPR84 | cAMP | 1500
